Only some compounds are listed: those with a hit (about 2.5% of all), similar ones and a draw of the others.
SENP7 inh: inhibitors of human SENP7 protease; recombinant SENP7, Z-RLRGG-aminoluciferin luminescence, 40 min; inhibition, % at 5 µM; 330,000 compounds, 1.5% hits; Q9BQF6;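 active = inhibition above about 50% at the single test dose, limit read from the data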;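 also: plate controls were DMSO with enzyme for no effect and no enzyme buffer wells for full effect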
Target sequence (Q9BQF6 706-1050 limits assumed): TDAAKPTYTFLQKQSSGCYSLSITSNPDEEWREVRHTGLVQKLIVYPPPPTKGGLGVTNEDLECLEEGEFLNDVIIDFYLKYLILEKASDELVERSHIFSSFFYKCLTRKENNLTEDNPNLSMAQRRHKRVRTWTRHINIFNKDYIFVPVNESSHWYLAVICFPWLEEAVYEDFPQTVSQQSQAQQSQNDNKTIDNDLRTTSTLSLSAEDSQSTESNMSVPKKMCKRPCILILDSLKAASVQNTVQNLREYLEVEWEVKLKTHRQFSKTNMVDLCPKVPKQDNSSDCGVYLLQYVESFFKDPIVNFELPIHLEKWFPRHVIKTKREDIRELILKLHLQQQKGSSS
SENP6 block: SENP6 protease inhibition | Q9GZR1 | 330,000 compounds, 1.8% hits | Recombinant SENP6 catalytic domain, aminoluciferin luminescence | inhibition, % at 10 µM;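 active = inhibition above about 50% at the single tested dose, limit read from the data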;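 also: plate controls were DMSO wells with enzyme for no effect and DMSO wells lacking enzyme for full effect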
SENP8 block-1: blocks the human protease SENP8; Q96LD8; purified SENP8, Z-RLRGG-aminoluciferin cleavage, luminescence; inhibition, % at 10 µM; 330,000 compounds, 1.2% hits; AID 2540; in the data active = inhibition above about 50%
SENP8 block-2: inhibitors of human SENP8 protease; 360,000 compounds, 0.64% hits; inhibition, % at 20 µM; recombinant SENP8, Nedd8 substrate fluorescence; Q96LD8; in the data active = inhibition mostly above about 40%, no sharp cut-off; inactive = mostly below about 27%
SENP1 inh: blocks the human SENP1 SUMO protease catalytic domain. Q9P0U3. recombinant SENP1 catalytic domain, CyPet-SUMO1-YPet FRET cleavage. inhibition, % at 10 µM. 360,000 compounds, 0.21% hits;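 active = inhibition at least 30% at 10 µM, raw YFP signal under a set limit, fluorescence ratio 0.5 to 1.5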;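 also: 0% = enzyme with DMSO and 100% = no enzyme wells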
Target sequence (Q9P0U3 419-644 limits assumed): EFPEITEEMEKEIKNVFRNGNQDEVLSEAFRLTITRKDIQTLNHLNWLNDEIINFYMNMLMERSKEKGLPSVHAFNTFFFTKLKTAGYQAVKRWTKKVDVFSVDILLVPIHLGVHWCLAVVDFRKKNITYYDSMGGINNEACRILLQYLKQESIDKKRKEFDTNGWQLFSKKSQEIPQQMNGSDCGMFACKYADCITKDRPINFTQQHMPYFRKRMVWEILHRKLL
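material = recombinant human SENP1 catalytic domain, His6-tagged | quantity = 20 pM enzyme | reagent = 25 nM SUMO1 FRET substrate | compound dosing = 10 µM single point, 0.5% DMSO | timing = 50 min enzyme reaction, room temperature, light-protected | detection = FRET, CFP and YFP emission | control set = no-enzyme low, enzyme-DMSO high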
SENP8 confirm: confirmation of human SENP8 protease inhibitors; Recombinant SENP8, Z-RLRGG-aminoluciferin luminescence, 60 min; shares compounds with SENP7 inh; inhibition, % at 12.5 µM; AID 488912; 6,200 compounds, 40% hits;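 active = mean inhibition across replicates above about 50%, limit read from the data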
SENP6 conf: confirmation of human SENP6 protease inhibitors; shares compounds with SENP7 inh; recombinant SENP6, Z-RLRGG-aminoluciferin luminescence; inhibition, % at 12.5 µM; 6,200 compounds, 58% hits
SENP7 conf: confirmation of human SENP7 protease inhibitors; recombinant SENP7, Z-RLRGG-aminoluciferin luminescence, 40 min; 6,200 compounds, 69% hits; shares compounds with SENP7 inh; inhibition, % at 12.5 µM
Casp3 select: caspase-3 inhibition (SENP selectivity assay); shares compounds with SENP7 inh; purified caspase-3, Z-DEVD-aminoluciferin luminescence, 60 min; inhibition, % at 12.5 µM; 6,200 compounds, 60% hits;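 active = mean inhibition above about 50%, limit read from the data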;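 also: plate controls were enzyme with DMSO for no effect and wells without caspase-3 for full effect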
Target sequence (P42574 28-227 limits assumed): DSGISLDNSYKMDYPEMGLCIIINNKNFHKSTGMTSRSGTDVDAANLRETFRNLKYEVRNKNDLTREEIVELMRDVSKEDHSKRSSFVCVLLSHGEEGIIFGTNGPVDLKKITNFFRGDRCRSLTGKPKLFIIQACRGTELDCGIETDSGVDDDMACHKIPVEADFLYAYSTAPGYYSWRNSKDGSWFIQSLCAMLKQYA
Luc interf: interferes with luciferase luminescence in SENP counter-screen; inhibition, % at 12.5 µM; shares compounds with SENP7 inh; Pre-incubated SENP8/Z-RLRGG-aminoluciferin, luciferase luminescence interference; 6,200 compounds, 39% hits;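 active = mean inhibition above about 50% when retested at one dose, limit read from the data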;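 also: plate controls were DMSO wells with completed reaction for no effect and substrate without enzyme for full effect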
The depositor's hits bear a star; . = no result shown.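 The calls were made as follows, unless noted: active = mean inhibition above about 50% in the one-dose retest (limit read from the data); inactive = the rest.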

SMILES | SENP7 inh | SENP6 block | SENP8 block-1 | SENP8 block-2 | SENP1 inh | SENP8 confirm | SENP6 conf | SENP7 conf | Casp3 select | Luc interf
O=[N+]([O-])c1ccc(/C=N/n2cnc3ccccc32)s1 | 34.3 | 72.8* | 1.8 | 35.5 | -10.2 | 14.7 | 25.3 | 15.7 | 1.7 | 0.1
Cc1ccc2c(c1)COc1c3ccc(C(=O)NCC4CC4)cc3nn1-2 | -1.5 | 0.1 | 0.0 | -326.9 | -2.6 | . | . | . | . | .
Clc1ccccc1-c1nc(-c2ccc(Br)o2)no1 | 82.5* | 86.3* | 83.1* | 2.8 | -1.3 | -2.7 | 84.8* | 96.6* | 68.4* | 73.4*
CC(=O)N1CCn2c3c(c(=O)c4cc(C)ccc42)CCC31 (centres undefined) | 28.3 | 55.0* | 42.8 | -102.9 | -36.3 | 14.2 | 24.4 | 5.0 | 2.0 | -0.9
O=C(N/N=C/c1ccccc1Cl)c1ccc(F)cc1 | 36.8 | 69.2* | 8.7 | 7.5 | -0.2 | 1.7 | 15.7 | 8.5 | 48.1 | 44.5
COc1cc(/C=C/CNC[C@H]2O[C@@H](n3cc(C)c(=O)[nH]c3=O)C[C@@H]2O)ccc1O | . | . | . | -29.8 | -12.7 | . | . | . | . | .
O=c1[nH]c(/C=C/c2cccc3ccccc23)nc2ccccc12 | -1.7 | -8.0 | -10.6 | -432.0 | -35.6 | . | . | . | . | .
CC1(C)c2ssc(=S)c2-c2ccccc2N1C(=O)CSC1=NCCS1 | 1.3 | 10.1 | 0.2 | 12.0 | 2.4 | . | . | . | . | .
O=C(Nc1ccc(Cl)cc1)C1CCC(=O)N1Cc1ccccc1Cl (centres undefined) | -1.6 | -22.1 | -4.4 | 12.0 | 2.2 | . | . | . | . | .
Cc1cc(Cl)ccc1NC(=O)CCC(=O)N/N=C/c1cc([N+](=O)[O-])ccc1O | -3.2 | 9.5 | 2.0 | 17.1 | 2.1 | . | . | . | . | .
COc1cccc2cc(-c3nc(-c4cccs4)cs3)c(=O)oc12 | -4.4 | -13.3 | -9.9 | -317.7 | -19.9 | . | . | . | . | .
Nc1nnnn1/N=C/c1ccc(O)cc1 | 90.3* | 95.1* | 88.9* | -39.9 | -1.1 | 92.6* | 93.2* | 101.0* | 97.5* | 85.3*
O=C(/C=C/c1ccccc1)Nc1ccc2c(c1)OCCO2 | 75.0* | 74.3* | 66.9* | 11.2 | 2.7 | 74.0* | 71.2* | 87.7* | 64.7* | 74.9*
CCN(CC(=O)Nc1c(F)cccc1F)C(=O)c1cc(-c2cccs2)nn1-c1ccccc1 | -16.4 | -9.9 | -2.6 | -7.0 | -0.5 | . | . | . | . | .
Nc1nc(-c2cc(-c3ccccc3)no2)cs1 | 96.0* | 96.4* | 94.6* | -6.9 | -1.9 | 96.6* | 97.3* | 102.0* | 95.0* | 83.3*
Cc1cccc(C)c1NC(=O)C1c2ccccc2OCC(=O)N1Cc1ccc2c(c1)OCO2 (centres undefined) | . | . | . | 13.3 | 1.9 | . | . | . | . | .
Clc1ccsc1-c1csc(-c2cccnc2)n1 | 45.0 | 68.9* | 31.7 | -94.5 | 1.4 | 25.8 | 42.9 | 82.0* | 13.9 | 12.2
CC1CCN(c2ccc(NC(=O)c3ccc(Br)o3)cc2)CC1 | 87.9* | 80.9* | 56.0* | 9.8 | 1.6 | 32.2 | 30.4 | 26.2 | 26.6 | 13.9
O=C(O)C1CCC(C(=O)O)SS1 (centres undefined) | . | . | . | 16.8 | 0.9 | . | . | . | . | .
Cc1cccc(-n2ncc3c(N(C)C4CCCCC4)ncnc32)c1 | 60.2* | 66.7* | 67.9* | -3.4 | -47.4 | -12.1 | -6.9 | -4.0 | 1.2 | 18.9
COc1ccc(C(=O)Oc2ccc3c(c2)OCO3)cc1OC | 60.0* | 57.6* | 29.0 | 23.7 | 0.9 | 24.6 | 47.5 | 80.2* | 65.5* | 61.3*
CC1=NN(C(N)=S)C(=O)C1N=Nc1ccc(Br)cc1 (centres undefined) | 74.1* | 96.3* | 92.2* | 35.7 | 3.6 | 25.9 | 40.4 | 27.4 | 40.0 | 23.3
CC(C)C[C@H](NC(=O)N1c2ccccc2NC(=O)[C@@H]1C(C)C)C(=O)N[C@@H](Cc1ccccc1)C(=O)O | 4.2 | 1.6 | 1.5 | 16.1 | 0.8 | . | . | . | . | .
O=C(Nc1ccccc1)c1ccc(-c2ccccc2)s1 | 83.9* | 45.3 | 35.1 | -19.0 | -1.1 | 21.9 | 43.6 | 38.9 | 67.2* | 17.4
CN(/C(=N/S(=O)(=O)c1cccs1)c1ccccc1)c1ccccc1 | 5.3 | 5.3 | 4.1 | 5.1 | 3.1 | . | . | . | . | .
SMILES | SENP7 inh | SENP6 block | SENP8 block-1 | SENP8 block-2 | SENP1 inh | SENP8 confirm | SENP6 conf | SENP7 conf | Casp3 select | Luc interf
Cc1ccc(C(=O)Nc2nc3nc(-c4ccccc4)cc(=O)n3[nH]2)cc1 | 2.5 | -1.5 | -1.5 | 7.5 | -0.7 | . | . | . | . | .
[O-]C1=N/[N+](=C/c2ccccc2)CC1 | 4.6 | -8.9 | -4.0 | 19.3 | 0.2 | . | . | . | . | .
Oc1c(Cl)cc(Cl)cc1C=Nc1ccc(N2CCOCC2)cc1 | -3.5 | 21.2 | 2.9 | -11.6 | -19.7 | . | . | . | . | .
Cc1oc(C(C)(C)C)cc1C(=O)Nc1ccc(C(=O)O)cc1 | 10.3 | 9.1 | 3.5 | 28.0 | 0.9 | . | . | . | . | .
CCCCOc1ccc(C(=O)Nc2ccncc2)cc1 | 37.6 | 57.0* | 42.5 | 13.0 | -1.0 | 45.1 | 40.2 | 77.0* | 52.2* | 22.1
O=C1CSC(c2cccnc2)N1Cc1ccc(Cl)c(Cl)c1 (centres undefined) | 8.9 | -27.4 | -1.4 | 0.0 | -1.7 | . | . | . | . | .
C=CCn1c(N)c(C(=O)Nc2ccccc2)c2nc3ccccc3nc21 | 19.8 | 64.2* | 52.4* | -401.3 | -10.8 | -19.8 | 5.1 | 7.1 | -2.9 | -1.9
Oc1ccccc1C=NCCCCCCN=Cc1ccccc1O | -3.2 | 69.3* | 58.6* | 9.1 | -7.2 | 14.8 | 29.5 | 37.8 | 31.2 | 10.2
COC(=O)c1c(-c2cccnc2)csc1NC(=O)c1ccc2c(c1)OCO2 | 95.5* | 72.3* | 72.8* | -464.6 | -16.1 | 11.5 | 21.2 | 20.7 | 36.2 | 0.1
COc1cc(Cl)ccc1OC1(C)CCN(Cc2ccc3ccccc3c2)C1 (centres undefined) | . | . | . | 22.2 | -0.8 | . | . | . | . | .
CCOC(=O)c1ccc(N2N=C(C)/C(=C/C=C/c3ccco3)C2=O)cc1 | -4.1 | 11.6 | 16.6 | 24.7 | 0.4 | . | . | . | . | .
COc1ccc(C=C2Cc3ccccc3C2=O)cc1 | . | . | . | -283.8 | -40.7 | . | . | . | . | .
Cc1ccc(O)c(Cn2nnc3ccccc32)c1 | -11.3 | -6.1 | -1.1 | 4.8 | 1.6 | . | . | . | . | .
O=C(Nc1ccncc1)c1ccc2ccccc2c1 | 15.8 | -13.6 | -10.2 | 16.7 | 0.6 | . | . | . | . | .
CC1CN(S(=O)(=O)c2cccc(C(=O)Nc3ccc(S(=O)(=O)Nc4ncccn4)cc3)c2)CC(C)O1 (centres undefined) | . | . | . | -2.5 | 2.2 | . | . | . | . | .

Screening results: PubChem BioAssay, Sanford-Burnham Center for Chemical Genomics
